The record followed here is ChEMBL document CHEMBL1155840, “Sesquiterpenes from Celastrus vulcanicola as photosynthetic inhibitors” (J Nat Prod, 2008).

A short description of assay [1]: (§1) Inhibition of photosynthetic phosphorylation from water to methyl viologen in spinach leaves chloroplast. The assay is classed as functional, Spinacia oleracea. As to conditions: read-out: I50. The procedure, abridged: (§2)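 Isolated spinach chloroplasts (20 μg Chl/mL) osmotically ruptured in 100 mM sorbitol, 10 mM KCl, 5 mM MgCl₂, 0.001 M Na⁺-tricine, with 1 mM ADP, 3 mM Pi and 0.05 mM MV. ATP formed was calculated from light-driven alkalization, back-titrated with HCl. I50 read from concentration-response plots; average of three replicates.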

Assay [2] relates to Spinacia oleracea. In words: Effect on photosystem 2 interaction site in spinach thylakoid membrane assessed as chlorophil-a fluorescence parameter at 10 uM. The assay is classed as cell membranes.
Assay [3] has as its system Spinacia oleracea. In words: Effect on ATP synthesis in spinach leaves chloroplast assessed as blockade of uncoupled electron transport at 50 uM. Format: functional. The essentials: (§3)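 Uncoupled electron transport measured in basal medium with 6 mM NH₄Cl as uncoupler. Actinic light came from a projector lamp through a 5 cm 1% CuSO₄ filter for 2 min. Chloroplasts at 20 μg Chl/mL, 20 °C, blank with chloroplasts alone. Activity given as % of control.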

Assay [4] relates to Spinacia oleracea. Kind of assay: Inhibition of H+ATPase activity in spinach thylakoid membranes at 300 uM. The assay is classed as cell membranes. The essentials: (§4)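 Thylakoid membrane-bound Mg²⁺-ATPase measured during ATP hydrolysis. Released inorganic phosphate determined colorimetrically.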
The test system of assay [5] is Spinacia oleracea. In words: Residual light activated thylakoid membrane bound Mg+ATPase activity in spinach leaves at 300 uM relative to control.
In assay [6] the test system is Spinacia oleracea. In words: Effect on uncoupled photosystem 1 in spinach chloroplast assessed as inhibition of electron transport rate of 2,6-dichlorophenol indophenol to methyl viologen at 300 uM relative to control. Set-up: scale not given: the % may be the effect or the level left. The essentials: (§5)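 Uncoupled PSI flow measured polarographically in 3 mL basal uncoupled medium. Donor was 100 μM DCPIP reduced by 300 μM sodium ascorbate, with 10 μM DCMU to block PSII, 6 mM NH₄Cl and 0.05 mM MV as acceptor. Run at 20 °C; % of control; average of three replicates.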

Assay [7] concerns Spinacia oleracea. In words: Effect on uncoupled photosystem 1 in spinach chloroplast assessed as inhibition of electron transport rate of tetramethyl-p-benzohydroquinone to methyl viologen at 300 uM relative to control. More on the design: scale not given: the % may be the effect or the level left. The essentials: (§6)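 Uncoupled PSI flow TMQH₂→MV monitored polarographically at 20 °C in 3 mL basal electron medium. Additions were 100 μM TMQH₂/300 μM ascorbate, 10 μM DCMU and 6 mM NH₄Cl. Blank with chloroplasts alone; values as % of control; average of three replicates.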

For assay [8], the system named is Spinacia oleracea. In words: Inhibition of light activated thylakoid membrane bound Mg+ATPase activity in spinach leaves at 200 uM relative to control. The following applies: values are per cent of control. The essentials:
as §4

The subject of assay [9] is Spinacia oleracea. Kind of assay: Effect on uncoupled photosystem 1 in spinach chloroplast assessed as inhibition of electron transport rate of tetramethyl-p-benzohydroquinone to methyl viologen at 200 uM relative to control. Set-up: scale not given: the % may be the effect or the level left. The procedure, abridged:
as §6

In assay [10] the test system is Spinacia oleracea. Kind of assay: Effect on uncoupled photosystem 2 in spinach chloroplast assessed as inhibition of electron transport rate of water to sodium silicomolybdate at 300 uM relative to control. More on the design: scale not given: the % may be the effect or the level left. The essentials: (§7)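 PSII water→silicomolybdate measured in the uncoupled electron flow mixture without MV, plus 200 μM SiMo and 10 μM DCMU. Run at 20 °C with a chloroplast-only blank. Activity given as % of control; average of three replicates.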

Assay [11] relates to Spinacia oleracea. Kind of assay: Effect on uncoupled photosystem 1 in spinach chloroplast assessed as inhibition of electron transport rate of 2,6-dichlorophenol indophenol to methyl viologen at 200 uM relative to control. Set-up: scale not given: the % may be the effect or the level left. The procedure, abridged:
as §5

Assay [12] has as its system Spinacia oleracea. In words: Inhibition of light activated thylakoid membrane bound Mg+ATPase activity in spinach leaves at 100 uM relative to control. The following applies: values are per cent of control. The procedure, abridged: as §4
The subject of assay [13] is Spinacia oleracea. In words: Effect on uncoupled photosystem 2 in spinach chloroplast assessed as inhibition of electron transport rate of water to 2,6-dicholorophenol indophenol at 300 uM relative to control. More on the design: scale not given: the % may be the effect or the level left. The essentials: (§8)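 Uncoupled PSII water→DCPIP followed as DCPIP-supported O₂ evolution, measured polarographically. Basal medium used 300 μM K₃[Fe(CN)₆] in place of MV, with 1 μM DBMIB, 50 μM DCPIP and 6 mM NH₄Cl. Run at 20 °C; % of control; average of three replicates.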

For assay [14], the system named is Spinacia oleracea. Kind of assay: Effect on uncoupled photosystem 2 in spinach chloroplast assessed as inhibition of electron transport rate of water to sodium silicomolybdate at 100 uM relative to control. Set-up: scale not given: the % may be the effect or the level left. The procedure, abridged: as §7
Assay [15] deals with Spinacia oleracea. Kind of assay: Effect on uncoupled photosystem 2 in spinach chloroplast assessed as inhibition of electron transport rate of water to 2,6-dicholorophenol indophenol at 200 uM relative to control. Set-up: scale not given: the % may be the effect or the level left. The procedure, abridged: as §8
In assay [16] the test system is Spinacia oleracea. Kind of assay: Effect on uncoupled photosystem 1 in spinach chloroplast assessed as inhibition of electron transport rate of tetramethyl-p-benzohydroquinone to methyl viologen at 100 uM relative to control. More on the design: scale not given: the % may be the effect or the level left. The procedure, abridged: as §6
The subject of assay [17] is Spinacia oleracea. Kind of assay: Effect on ATP synthesis in spinach leaves chloroplast assessed as blockade of phosphorylating electron transport at 300 uM. Format: functional. The essentials:
(§9)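 Photophosphorylating noncyclic electron transport run as the basal assay (chloroplasts 20 μg Chl/mL, 1 min light, MV acceptor) with 1 mM ADP and 3 mM Pi added. Temperature 20 °C with a chloroplast-only blank. Activity expressed as % of control.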

Assay [18] deals with Spinacia oleracea. Kind of assay: Effect on uncoupled photosystem 1 in spinach chloroplast assessed as inhibition of electron transport rate of 2,6-dichlorophenol indophenol to methyl viologen at 100 uM relative to control. More on the design: scale not given: the % may be the effect or the level left. The procedure, abridged: as §5
The subject of assay [19] is Spinacia oleracea. Kind of assay: Effect on ATP synthesis in spinach leaves chloroplast assessed as blockade of basal electron transport at 300 uM. The assay is classed as functional. The essentials: (§10)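 Spinach chloroplasts at 20 μg chlorophyll/mL, illuminated 1 min in basal electron transport medium (3 mL) with 0.05 mM MV as electron acceptor. Run at 20 °C with a chloroplast-only blank. Rates are in μequiv e⁻ h⁻¹ mg⁻¹ Chl; 100% is the control activity.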

Assay [20] concerns Spinacia oleracea. Kind of assay: Effect on ATP synthesis in spinach leaves chloroplast assessed as blockade of uncoupled electron transport at 300 uM. Format: functional. The essentials:
as §3

In assay [21] the test system is Spinacia oleracea. In words: Effect on uncoupled photosystem 1 in spinach chloroplast assessed as inhibition of electron transport rate of 2,6-dichlorophenol indophenol to methyl viologen at 50 uM relative to control. More on the design: scale not given: the % may be the effect or the level left. The essentials:
as §5

Assay [22] has as its system Spinacia oleracea. In words: Effect on uncoupled photosystem 2 in spinach chloroplast assessed as inhibition of electron transport rate of water to 2,6-dicholorophenol indophenol at 100 uM relative to control. Set-up: scale not given: the % may be the effect or the level left. The procedure, abridged:
as §8

The test system of assay [23] is Spinacia oleracea. In words: Effect on photosystem 2 interaction site in spinach thylakoid membrane assessed as chlorophil-a fluorescence parameter at 300 uM. The assay is classed as cell membranes. The procedure, abridged:
(§11)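 Freshly lysed spinach chloroplasts (20 μg Chl mL⁻¹) in the basal noncyclic electron transport medium were incubated with the compound for 5 min in the dark at room temperature. Rapid polyphasic Chl a fluorescence of PSII was then recorded at room temperature using a 2 s saturating pulse (2500 μmol […] s⁻¹, 650 nm LEDs). F0, Fm, Fv/Fm and area were read.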

Assay [24] concerns Spinacia oleracea. Kind of assay: Effect on uncoupled photosystem 2 in spinach chloroplast assessed as inhibition of electron transport rate of water to 2,6-dicholorophenol indophenol at 50 uM relative to control. Set-up: scale not given: the % may be the effect or the level left. The essentials:
as §8

The test system of assay [25] is Spinacia oleracea. In words: Effect on uncoupled photosystem 2 in spinach chloroplast assessed as inhibition of electron transport rate of water to sodium silicomolybdate at 50 uM relative to control. Set-up: scale not given: the % may be the effect or the level left. The procedure, abridged:
as §7

The test system of assay [26] is Spinacia oleracea. Kind of assay: Effect on uncoupled photosystem 2 in spinach chloroplast assessed as inhibition of electron transport rate of water to sodium silicomolybdate at 200 uM relative to control. More on the design: scale not given: the % may be the effect or the level left. The essentials: as §7
Assay [27] deals with Spinacia oleracea. Kind of assay: Effect on uncoupled photosystem 1 in spinach chloroplast assessed as inhibition of electron transport rate of tetramethyl-p-benzohydroquinone to methyl viologen at 50 uM relative to control. More on the design: scale not given: the % may be the effect or the level left. The procedure, abridged:
as §6

Assay [28] relates to Spinacia oleracea. Kind of assay: Effect on photosystem 2 interaction site in spinach thylakoid membrane assessed as chlorophil-a fluorescence parameter at 150 uM. Format: cell membranes. The essentials: as §11
Assay [29] concerns Spinacia oleracea. Kind of assay: Effect on ATP synthesis in spinach leaves chloroplast assessed as blockade of phosphorylating electron transport at 50 uM. The assay is classed as functional. The procedure, abridged:
as §9

In assay [30] the test system is Spinacia oleracea. Kind of assay: Effect on ATP synthesis in spinach leaves chloroplast assessed as blockade of basal electron transport at 50 uM. The assay is classed as functional. The procedure, abridged: as §10
For assay [31], the system named is Spinacia oleracea. In words: Effect on photosystem 2 interaction site in spinach thylakoid membrane assessed as chlorophil-a fluorescence parameter at 600 uM. The assay is classed as cell membranes. The procedure, abridged: as §11
Assay [32] relates to Spinacia oleracea. The description is as §1. Format: functional. The procedure, abridged:
as §2

What is called inhibition is the percentage by which the read-out fell short of the control.

The source made the active and inactive calls. The calls are words filed in the database; no cut-off is given here.

For `CC(=O)O[C@H]1CC[C@@H](C)[C@]23OC(C)(C)[C@H]([C@H](OC(=O)/C=C/c4ccccc4)[C@H](OC(=O)c4ccccc4)[C@]12C)[C@H]3O`, the IC50 in assay [1] was found to be 44 µM.
Regarding `CN(C)C(=O)Nc1ccc(Cl)c(Cl)c1`, the Flu intensity in the assay with Spinacia oleracea [2] turned out to be 1200.
`CC(=O)O[C@H]1CC[C@](C)(O)[C@]23OC(C)(C)[C@H]([C@H](OC(=O)/C=C/c4ccccc4)[C@H](OC(=O)c4ccccc4)[C@]12C)[C@H]3O`: the inhibition in the assay on Spinacia oleracea [3] was found to be 26%; with Spinacia oleracea [4] it was 13%; in the assay with Spinacia oleracea [17] it was 68%; with Spinacia oleracea [19] it was 32%; in the assay with Spinacia oleracea [20], 52%; with Spinacia oleracea [29] it was 79%. Besides, the inhibition with Spinacia oleracea [30] worked out at 83%. The residual activity turned out to be 87% in the assay on Spinacia oleracea [5], 89% in the assay with Spinacia oleracea [8] and 91% in the assay with Spinacia oleracea [12]. For the same compound, the Activity in the assay on Spinacia oleracea [6] amounted to 100%; with Spinacia oleracea [7], 131%; in the assay with Spinacia oleracea [9] it was 120%; in the assay with Spinacia oleracea [10], 11%; with Spinacia oleracea [11], 100%; in the assay on Spinacia oleracea [13] it was 64%. Further, the Activity in the assay with Spinacia oleracea [14] was 32%; in the assay with Spinacia oleracea [15], 71%; in the assay with Spinacia oleracea [16], 129%; in the assay with Spinacia oleracea [18], 100%; in the assay with Spinacia oleracea [21], 106%; in the assay on Spinacia oleracea [22], 80%. Further, the Activity with Spinacia oleracea [24] is 93%; in the assay on Spinacia oleracea [25], 32%; with Spinacia oleracea [26] it was 21%; in the assay on Spinacia oleracea [27], 115%. The IC50 in assay [1] was determined as 25 µM. The Flu intensity with Spinacia oleracea [23] stood at 1260; in the assay with Spinacia oleracea [28], 1220; with Spinacia oleracea [31] it was 875.
With `CC(=O)O[C@H]1CC[C@](C)(O)[C@]23OC(C)(C)[C@H]([C@H](OC(=O)/C=C/c4ccccc4)[C@H](OC(=O)c4ccccc4)[C@]12C)[C@H]3OC(C)=O`, the result in the assay on Spinacia oleracea [32] was inactive.
